pIC50: −log10 of the molar value. Active and inactive are the calls of the source. No cut-off for these calls is given here.

Two compounds from ChEMBL document CHEMBL3102786, “Anilides and quinolones with nitrogen-bearing substituents from benzothiophene and thienothiophene series: synthesis, photochemical synthesis, cytostatic evaluation, 3D-derived QSAR analysis and DNA-binding properties” (Eur J Med Chem, 2014) can be followed below.

For one assay, the system named is HCT-116. The assay can be described thus: Cytotoxicity against human HCT116 cells after 72 hrs by MTT assay. The format is functional, cell-based. The following applies: Homo sapiens, HCT-116, 72 h. In outline:
(§1)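 HCT 116 and H 460 were seeded at 3×10^4 cells/mL and MCF-7 at 5×10^4 cells/mL in DMEM with 10% FBS, 2 mM glutamine and antibiotics, at 37 °C in 5% CO2. Compounds were added after 24 h (DMSO <1%). After 72 h, MTT absorbance was read at 570 nm. Runs were technical quadruplicates with ≥2 biological replicates, and IC50 was obtained by linear interpolation around 50% growth.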
(Formazan colour is commonly taken as a measure of viable cells.)

Assay [1] can be described thus: Cytotoxicity against human H460 cells after 72 hrs by MTT assay. The class given is functional, cell-based, NCI-H460. The following applies: Homo sapiens, NCI-H460, 72 h. In outline: as §1
Assay [2] has as its target DNA topoisomerase 2-alpha (Homo sapiens) (UniProt P11388). The assay can be described thus: Inhibition of DNA topoisomerase 2 (unknown origin)-mediated DNA cleavage assessed as linear band at 50 uM by agarose gel electrophoresis. In outline:
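Topoisomerase II DNA cleavage assay was run per an earlier method, with etoposide as the Topo II poison positive control. Compounds came from 10 mM DMSO stocks freshly diluted in aqueous buffer.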

Another assay relates to Nucleic Acid. The assay can be described thus: Binding affinity to Escherichia coli supercoiled pUC19 DNA assessed as intercalation at 0.2 to 5 uM by agarose gel electrophoresis in presence of human DNA topoisomerase 1. The format is nucleic-acid assay. In short, it runs like this: (§2)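 Supercoiled pUC19 plasmid was incubated with or without compound across the stated µM range, then relaxed with human topoisomerase I. Reactions were stopped with SDS and proteinase K. Samples were run on a 1% agarose gel in TBE for 2 h at 120 V and post-stained with ethidium bromide. Supercoiled, relaxed and nicked bands were scored under UV.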

In assay [3] the test system is DNA. The assay can be described thus: Binding affinity to calf thymus DNA at 50 uM by circular dichroism spectra analysis. The format is nucleic-acid assay. To be noted: Bos taurus. In short, it runs like this: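 Drug (50 µM) was incubated in BPE buffer with or without CT-DNA at 0.1–100 µM. CD spectra were recorded from 480 to 230 nm in a 10 mm quartz cell at 20 °C under Peltier control.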
(In general: CD spectra are sensitive to the conformation of chiral molecules.)

A short description of assay [4]: Binding affinity to DNA (unknown origin) assessed as inhibition of DNase1-mediated cleavage at 2 to 5 uM by DNase1 footprinting assay. In short, it runs like this: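 DNase I footprinting run essentially per an earlier protocol. Gels were exposed to a storage screen at room temperature and then scanned. Compounds were made as 10 mM DMSO stocks and freshly diluted into aqueous buffer.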

In assay [5] the test system is DNA. In words: Binding affinity to calf thymus DNA assessed as change in melting temperature at 1 drug/DNA ratio by spectrophotometry. The format is nucleic-acid assay. The following applies: Bos taurus. In outline:
(§3)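 CT-DNA (20 µM) was dialyzed and incubated alone or with compound at drug/base-pair ratio R 0.25–1 in BPE buffer (6 mM Na2HPO4, 2 mM NaH2PO4, 1 mM EDTA, pH 7.1). A260 was read every min from 20–100 °C at 1 °C/min against a compound-matched reference. Tm was taken from the first-derivative midpoint, and ΔTm = Tm(drug+DNA) − Tm(DNA alone).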

Another assay deals with MCF7. In words: Cytotoxicity against human MCF7 cells after 72 hrs by MTT assay. The format is functional, cell-based. To be noted: Homo sapiens, MCF7, 72 h. In short, it runs like this: as §1
The subject of assay [6] is DNA. In words: Binding affinity to calf thymus DNA assessed as change in melting temperature at 0.5 drug/DNA ratio by spectrophotometry. The format is nucleic-acid assay. To be noted: Bos taurus. In short, it runs like this:
as §3

Assay [7] deals with DNA. In words: Binding affinity to calf thymus DNA assessed as change in melting temperature at 0.25 drug/DNA ratio by spectrophotometry. The class given is nucleic-acid assay. The following applies: Bos taurus. In outline: as §3
Assay [8] deals with DNA. In words: Binding affinity to calf thymus DNA assessed as hypochromic effect at 20 uM by UV-Visible spectroscopy relative to control. The format is nucleic-acid assay. The following applies: Bos taurus. In outline:
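Compound (20 µM) in BPE buffer pH 7.1 was titrated with CT-DNA, 10–100 µM in 10 µM steps and then to 200 µM in 20 µM steps (base pairs). Spectra were recorded from 230–530 nm in a 10 mm quartz cuvette, referenced against a cuvette holding the same DNA concentration.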

In assay [9] the target is T1, DNA topoisomerase 1 (Homo sapiens) (UniProt P11387).
T1 sequence (whole entry): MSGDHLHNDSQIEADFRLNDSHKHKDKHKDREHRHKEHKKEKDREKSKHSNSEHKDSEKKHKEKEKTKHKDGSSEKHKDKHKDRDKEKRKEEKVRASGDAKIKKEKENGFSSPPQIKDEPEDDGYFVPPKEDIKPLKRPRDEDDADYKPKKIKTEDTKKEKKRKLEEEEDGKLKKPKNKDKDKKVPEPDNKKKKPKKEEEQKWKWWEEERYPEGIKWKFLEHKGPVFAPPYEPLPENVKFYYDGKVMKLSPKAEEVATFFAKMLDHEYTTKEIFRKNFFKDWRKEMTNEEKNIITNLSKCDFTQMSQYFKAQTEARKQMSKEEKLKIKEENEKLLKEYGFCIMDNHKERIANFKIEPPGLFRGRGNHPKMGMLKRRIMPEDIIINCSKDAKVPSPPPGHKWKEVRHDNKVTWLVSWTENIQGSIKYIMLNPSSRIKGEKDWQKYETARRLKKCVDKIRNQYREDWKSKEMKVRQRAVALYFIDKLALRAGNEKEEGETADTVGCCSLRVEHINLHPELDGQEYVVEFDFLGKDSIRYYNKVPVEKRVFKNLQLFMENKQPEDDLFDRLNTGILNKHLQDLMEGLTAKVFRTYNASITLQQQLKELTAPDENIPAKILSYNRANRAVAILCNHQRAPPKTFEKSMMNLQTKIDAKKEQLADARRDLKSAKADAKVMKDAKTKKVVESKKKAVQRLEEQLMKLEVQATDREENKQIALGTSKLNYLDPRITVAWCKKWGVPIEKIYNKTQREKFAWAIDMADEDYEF
The assay can be described thus: Inhibition of human topoisomerase 1-mediated DNA cleavage assessed as accumulation of nicked DNA at 1 to 50 uM by agarose gel electrophoresis. In short, it runs like this: as §2

For assay [10], the target named is DNA topoisomerase 2-alpha (Homo sapiens) (UniProt P11388). To be noted: 20 to 50 uM.
Chain of DNA topoisomerase 2-alpha (Homo sapiens) (P11388 whole entry): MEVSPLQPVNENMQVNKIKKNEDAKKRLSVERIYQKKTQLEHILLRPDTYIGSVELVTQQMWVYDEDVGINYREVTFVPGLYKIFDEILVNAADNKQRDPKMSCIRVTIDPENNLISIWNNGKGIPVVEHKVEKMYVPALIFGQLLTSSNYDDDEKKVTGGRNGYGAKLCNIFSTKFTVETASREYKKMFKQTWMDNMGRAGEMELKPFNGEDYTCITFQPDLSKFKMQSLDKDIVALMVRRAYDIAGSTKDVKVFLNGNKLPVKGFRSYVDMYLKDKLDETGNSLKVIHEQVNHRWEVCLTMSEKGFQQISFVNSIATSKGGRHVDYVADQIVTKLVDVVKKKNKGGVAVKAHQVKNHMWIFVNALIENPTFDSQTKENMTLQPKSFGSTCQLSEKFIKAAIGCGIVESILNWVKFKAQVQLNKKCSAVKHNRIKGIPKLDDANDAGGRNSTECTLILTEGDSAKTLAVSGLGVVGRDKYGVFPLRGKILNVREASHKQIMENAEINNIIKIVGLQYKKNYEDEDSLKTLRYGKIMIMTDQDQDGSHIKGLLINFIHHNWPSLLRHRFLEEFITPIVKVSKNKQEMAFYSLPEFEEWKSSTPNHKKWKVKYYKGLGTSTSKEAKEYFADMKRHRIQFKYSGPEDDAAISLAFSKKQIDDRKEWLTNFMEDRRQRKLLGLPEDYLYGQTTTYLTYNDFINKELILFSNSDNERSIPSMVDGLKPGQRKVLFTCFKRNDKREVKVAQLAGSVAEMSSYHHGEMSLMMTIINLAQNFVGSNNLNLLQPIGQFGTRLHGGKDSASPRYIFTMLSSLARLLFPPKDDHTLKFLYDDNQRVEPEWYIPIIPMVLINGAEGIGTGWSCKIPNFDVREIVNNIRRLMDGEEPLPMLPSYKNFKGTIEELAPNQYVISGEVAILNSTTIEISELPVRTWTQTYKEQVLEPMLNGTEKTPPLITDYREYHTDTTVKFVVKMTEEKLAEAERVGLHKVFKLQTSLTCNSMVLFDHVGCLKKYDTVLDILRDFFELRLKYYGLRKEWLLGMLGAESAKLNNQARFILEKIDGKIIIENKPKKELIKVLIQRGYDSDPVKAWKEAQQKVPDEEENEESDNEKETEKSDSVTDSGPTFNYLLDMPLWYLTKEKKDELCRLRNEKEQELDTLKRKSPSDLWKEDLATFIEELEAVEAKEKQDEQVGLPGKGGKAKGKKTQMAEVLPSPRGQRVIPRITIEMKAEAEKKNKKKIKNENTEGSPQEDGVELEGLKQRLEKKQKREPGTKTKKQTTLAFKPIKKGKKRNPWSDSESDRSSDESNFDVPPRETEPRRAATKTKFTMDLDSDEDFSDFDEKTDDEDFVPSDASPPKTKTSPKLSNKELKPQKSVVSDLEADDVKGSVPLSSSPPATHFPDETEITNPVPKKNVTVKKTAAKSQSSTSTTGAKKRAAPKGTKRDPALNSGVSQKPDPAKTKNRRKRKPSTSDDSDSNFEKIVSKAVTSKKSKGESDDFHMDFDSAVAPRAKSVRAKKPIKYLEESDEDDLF

For the compound `C[N+](C)(C)c1ccc2[nH]c(=O)c3sc4ccccc4c3c2c1`, the results for the pIC50 (with HCT-116; in assay [1]; with MCF7) were under 4.00, under 4.00 and 4.30, respectively. Moreover, the “Topo II DNA cleavage inhibition (active/not active)” value in assay [2] was “inactive”. Further, the result (in the assay on Nucleic Acid; in [4]) was Active. Further, the outcome in the assay on DNA [3] was inactive. Also, the values for the ΔTm in the assay with DNA [5], with DNA [6] and with DNA [7] were 16.9 °C, 12.8 °C and 10 °C, respectively. Moreover, the Activity in the assay with DNA [8] worked out at 49%. The inhibition result in [9] was “inactive”.

In the case of `COc1cc([C@@H]2c3cc4c(cc3[C@@H](O[C@@H]3O[C@@H]5CO[C@@H](C)O[C@H]5[C@H](O)[C@H]3O)[C@H]3COC(=O)[C@H]23)OCO4)cc(OC)c1O`, the inhibition result in [10] was “Active”.

A word on the pIC50: it is the IC50 on a negative log10 scale, so that one unit is a factor of ten. Lower therefore signals a large IC50. The ΔTm is the shift of the melting midpoint relative to a reference.
